Sampled rows, rich in hits. Any-hit rate of the full collection: about 5.4%.
aSyn UTR inh: MLPCN primary screen, SNCA 5' untranslated region. alpha-synuclein 5'UTR reporter, inhibitor activity. inhibition, % (tested at 7.5 µM). 300,000 tested, 0.82% active; in the data active = inhibition above about 60%;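 also: H4 neuroglioblastoma cells stably carrying SNCA 5'UTR luciferase fusion; 0% = DMSO wells and 100% = positive control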
T cruzi repl: T. cruzi replication inhibition; 300,000 tested, 1.4% active; inhibition, % (no concentration beside the values); T. cruzi beta-gal in NIH3T3, luminescence, 90 h;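 active = mean inhibition across valid replicates above about 55%, limit read from the data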;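 also: signal also drops with host cell toxicity which is not excluded here; 0% = plate median of DMSO wells and 100% = zero luminescence signal; higher percent means less beta-gal luminescence so fewer parasites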
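Incubation – ≥90 h infection period, 3 h prior cell attachment · System – NIH/3T3 fibroblasts plus reporter T. cruzi · Doses – compound pinned at 50 nL/well, DMSO · Read-out basis – percent inhibition of parasite-derived β-gal signal · Signal – luminescent β-galactosidase signal after 60 min lysis · Also added – 5000 T. cruzi trypomastigotes/well · Medium – Low-serum DMEM with 2% FBS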
Mdm2-MdmX inh: human Mdm2/MdmX binding inhibition; AID 485346; O15151+Q00987; inhibition, % at 8 µM; SaOS-2 split-luciferase Mdm2/MdmX complementation, luminescence; 330,000 tested, 3% active;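 active = inhibition of at least 50% at 8 µM in the primary screen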
SKKanGAS inh: SKKanGAS growth inhibition; S. pyogenes SKKanGAS, kanamycin growth, BacTiter-Glo, 6 h; inhibition, % at 7.5 µM; 300,000 tested, 1.3% active; AID 1662;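 active = mean replicate score, as percent of positive control median, at least 50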;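 also: strain carries kanamycin resistance gene driven by streptokinase promoter and grows in 40 µg/ml kanamycin; loss of luminescence reflects streptokinase promoter inhibition or plain growth inhibition; 0% = median of DMSO wells and 100% = positive control at its reference dose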
CSC inhib: blocks cancer stem cells; cancer stem cell-like cells viability, luminescence; inhibition, % at 7.5 µM; 300,000 tested, 1.1% active; AID 2717; in the data active = inhibition above about 75%; tested in HMLE shEcad cells
Mdm2 MdmX conf: confirmation of human Mdm2/MdmX interaction inhibitors; shares compounds with Mdm2-MdmX inh; Mdm2-MdmX binding, luminescent assay; inhibition, % at 8 µM; 10,000 tested, 55% active; in the data active = inhibition above about 40%
Full FLuc ctr: counter-screen for Mdm2/MdmX inhibitors: full-length luciferase. inhibition, % at 8 µM. 6,200 tested, 77% active. shares compounds with Mdm2-MdmX inh. SaOS-2 full-length luciferase counterscreen, luminescence;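 active = mean inhibition at 8 µM reaching about 37%, which flags the compound as non-specific, limit read from the data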;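 also: p53-null SaOS-2 cells with luciferase driven by a doxycycline-inducible promoter; compound on cells about two nights before reading with doxycycline added after day one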
The depositor's hits bear a star; i = inactive; ? = inconclusive; / = not tested or not shown.

SMILES	aSyn UTR inh	T cruzi repl	Mdm2-MdmX inh	SKKanGAS inh	CSC inhib	Mdm2 MdmX conf	Full FLuc ctr
N#Cc1nc(Nc2cc(F)cc(F)c2)c2ncn(CC(F)F)c2n1	/	/	-24	/	28	/	/
c1ccc(Nc2c3c(nc4ccccc24)CCC3)cc1	-17	32	-5	-22	-7	/	/
COc1ccc(NC(=O)c2ccc(-c3ccc(-c4noc(C)n4)cc3C)cc2)cc1N1CCN(C)CC1	/	/	99*	/	56	23	/
CCn1c2ccccc2c2cc(NS(=O)(=O)c3ccccc3C)ccc21	-6	10	63*	22	64	47*	67*
COc1cc(NC(=O)c2oc3ccccc3c2C)ccc1NC(=O)c1ccco1	-44	23	63*	32	/	32	56*
O=C(COc1ccccc1[N+](=O)[O-])N/N=C/C=C/c1ccco1	-73	-7	-38	0	-10	/	/
Cn1c(=O)c2ncn(CC(=O)N/N=C/c3ccco3)c2n(C)c1=O	17	-11	0	-4	-14	/	/
COc1ccc(-c2oc3ncnc(NCCCN(C)C)c3c2-c2ccc(OC)cc2)cc1	13	40	97*	1	9	42*	29
COc1cccc(CNC(=O)CN(C)S(=O)(=O)c2ccc3c(c2)n(C)c(=O)c(=O)n3C)c1	-8	0	8	-13	-9	/	/
COc1cc(-c2nc(-c3ccc(NC(=O)c4ccc5c(c4)OCO5)cc3)no2)cc(OC)c1OC	7	-9	83*	5	30	77*	44*
CCN(C(=O)c1cc2c(=O)[nH]c3ccc(C)cc3c2s1)c1cccc(C)c1	-217	56*	50	-3	31	52*	64*
C/C(=N\Nc1nc(-c2ccccn2)nc2ccccc12)c1ccc(F)cc1	75*	34	75*	-2	82*	38	34
CC(=O)NC1=NN(C(C)=O)C(C)(c2ccco2)S1 (stereo unspecified)	17	-6	8	-6	21	/	/
Cc1ccc(C(=O)c2cnc3cc4c(cc3c2S(=O)(=O)c2ccccc2)OCCO4)cc1	-133	22	61*	0	/	42*	52*
COc1ccc(Cl)cc1C(=O)NC(=S)Nc1cc(-c2nc3ccccc3[nH]2)ccc1C	-22	/	76*	17	31	1	/
COc1ccc(-n2ncc3c(N(C)C4CCCCC4)ncnc32)cc1	94*	9	88*	13	19	92*	102*
CCc1cc(Cn2nc(-c3ccccc3)cc2C(=O)NCc2cccc(Br)c2)on1	/	/	36	/	27	/	/
Cn1c(N)c(C(=O)COC(=O)c2ccccc2C(=O)c2ccc(Cl)c([N+](=O)[O-])c2)c(=O)n(C)c1=O	/	/	99*	/	?	62*	26
O=C(Nc1cc(Sc2ccccn2)cc([N+](=O)[O-])c1)c1ccc(Cl)cc1	-37	52	52*	38	46	12	/
Cc1cccc(C)c1NC(=O)c1nc(S(=O)(=O)Cc2ccccc2)ncc1Cl	19	-17	68*	-11	/	98*	1
CCCn1cc(CN2CCC(n3nccc3NC(=O)c3ccc4c(c3)OCO4)CC2)c(C)n1	-4	27	15	-4	/	/	/
CCOC(=O)c1cccc2c1-c1ccccc1/C2=N/O	11	-17	76*	-5	35	57*	31
COc1ccc(N2CCN(CCN3C(=O)c4ccccc4C3=O)CC2)cc1	-9	-10	-17	8	3	/	/
COc1ccc(Nc2nc(-c3ccccc3F)nc3ccccc23)cc1OC	28	24	55*	9	11	33	/
Cc1cccc(C(=O)Nc2nnc(-c3ccncc3)o2)c1	18	-7	-16	-2	8	/	/
SMILES	aSyn UTR inh	T cruzi repl	Mdm2-MdmX inh	SKKanGAS inh	CSC inhib	Mdm2 MdmX conf	Full FLuc ctr
C/C(=N\NC(=O)CCc1ccccc1)c1ccc(Br)cc1	4	25	10	4	-4	/	/
CCC(Oc1ccccc1)C(=O)N1CCN(C(=O)C(CC)Oc2ccccc2)CC1 (stereo unspecified)	-6	5	6	-1	-13	/	/
Cc1ccc(C(=O)C(c2ccccc2)N2Cc3ccccc3C2=N)cc1 (stereo unspecified)	-13	37	79*	?	111*	18	/
Nc1nc(N)nc(-c2cc([N+](=O)[O-])ccc2O)n1	/	/	77*	/	0	63*	82*
O=C(NCCN1CCOCC1)C1CCN(c2ncnc3c2sc2cccc(F)c23)CC1	4	-4	27	-9	1	/	/
Cc1cccc(C)c1NC(=O)COC(=O)[C@@H]1CCCN1C(=O)c1cccs1	/	/	4	/	-10	/	/
Cc1ccc(CN2CCN(CCCn3cccn3)CC2CCO)cc1 (stereo unspecified)	-33	26	13	-3	-4	/	/
COc1ccccc1N1CCN(Cc2cc(Br)c(O)c3ncccc23)CC1	77*	59*	61*	82*	77*	60*	60*
COc1ccc(NC(=O)CN2C(=O)NC(C)(c3ccc(C)cc3)C2=O)c([N+](=O)[O-])c1 (stereo unspecified)	10	-8	15	8	/	/	/
COc1ccccc1-n1c(SCC(=O)Nc2cc(C)on2)nc2c([nH]c3ccccc32)c1=O	16	11	44	-4	-3	/	/
CNC(=O)c1[nH]cnc1C(=O)Nc1cccc(Cl)c1	/	/	24	/	14	/	/
COc1ccc(CC2(CO)COc3ccccc3C2=O)cc1 (stereo unspecified)	-64	-4	51*	-14	49	39	85*
Cc1cccc(CN2C(=O)[C@H]3Cc4c([nH]c5ccccc45)C(C)(C)N3C2=O)c1	1	4	16	16	4	/	/
O=C(Nc1ccc(Cl)c(Cl)c1)Nc1nnc(CSc2ccccc2)s1	40	3	95*	-3	44	77*	50*
O=C(COc1ccc(C(=O)Nc2ccc(Cl)cc2)cc1)NCc1ccccc1	-18	-10	62*	7	2	24	/
Cc1c(CCOC(=O)C23CC4(C)CC(C)(CC(C)(C4)C2)C3)sc[n+]1CC(=O)c1ccccc1	-8	31	10	30	/	/	/
Cc1ccc(-n2nc(-c3ccccc3)cc2Nc2ccccc2N)cc1	13	16	5	-12	/	/	/
CCCCCn1c(=O)[nH]c2cc(C(=O)O)ccc2c1=O	6	-9	4	13	-12	/	/
CCOC(=O)N1CCN(Cc2ccc(O)c3ncccc23)CC1	18	34	50*	30	46	-9	/
CN1CCN(CC(O)Cn2c3ccccc3c3ccccc32)CC1 (stereo unspecified)	-13	21	29	8	12	/	/
